Measurements as given in ChEMBL document CHEMBL1132771, “Analogues of SB-203207 as inhibitors of tRNA synthetases” (Bioorg Med Chem Lett, 2000).
In brackets after ≈: the same amount, converted by molar mass. Activity calls are given as the source filed them. The rule behind the calls is not given here.

Legend:
[1] = target: T1, Isoleucine--tRNA ligase (Staphylococcus aureus) (UniProt P41972); experiment: Compound (100 uM) was evaluated for its inhibitory activity against Isoleucyl-tRNA synthetase from staphylococcus aureus WCUH29
T1 sequence (whole entry): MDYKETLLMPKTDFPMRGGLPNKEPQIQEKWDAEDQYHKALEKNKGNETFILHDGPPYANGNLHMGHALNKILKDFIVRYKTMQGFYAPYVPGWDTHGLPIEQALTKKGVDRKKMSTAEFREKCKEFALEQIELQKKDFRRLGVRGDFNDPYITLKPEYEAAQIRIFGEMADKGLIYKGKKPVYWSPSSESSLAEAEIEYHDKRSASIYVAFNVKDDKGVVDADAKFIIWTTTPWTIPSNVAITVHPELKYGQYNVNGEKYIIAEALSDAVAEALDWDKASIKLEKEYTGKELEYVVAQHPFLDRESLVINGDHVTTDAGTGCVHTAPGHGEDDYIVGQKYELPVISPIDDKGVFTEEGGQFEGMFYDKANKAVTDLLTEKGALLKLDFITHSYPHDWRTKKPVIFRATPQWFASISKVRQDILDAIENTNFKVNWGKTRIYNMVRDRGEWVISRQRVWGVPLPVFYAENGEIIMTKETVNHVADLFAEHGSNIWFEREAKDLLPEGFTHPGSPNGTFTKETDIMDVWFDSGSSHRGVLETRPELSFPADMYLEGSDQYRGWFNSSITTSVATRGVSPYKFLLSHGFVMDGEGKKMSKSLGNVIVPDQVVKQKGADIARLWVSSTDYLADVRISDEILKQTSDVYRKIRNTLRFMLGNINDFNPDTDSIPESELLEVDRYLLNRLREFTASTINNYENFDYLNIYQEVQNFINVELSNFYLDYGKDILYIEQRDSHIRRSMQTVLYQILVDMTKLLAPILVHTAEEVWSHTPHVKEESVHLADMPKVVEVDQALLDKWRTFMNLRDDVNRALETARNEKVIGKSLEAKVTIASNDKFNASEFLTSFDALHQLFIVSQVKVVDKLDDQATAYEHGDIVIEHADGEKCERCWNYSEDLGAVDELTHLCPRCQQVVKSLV

[2] = target: T2, Isoleucyl-tRNA synthetase (Rattus norvegicus, UniProt O35880); experiment: Compound was evaluated for its inhibitory activity against Isoleucyl-tRNA synthetase from rat liver
T2 sequence (O35880 whole entry): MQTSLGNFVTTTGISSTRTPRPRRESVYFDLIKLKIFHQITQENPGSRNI

[3] = system: Staphylococcus aureus; experiment: Compound (100 uM) was evaluated for its inhibitory activity against VRS (valyl tRNA synthetase) from staphylococcus aureus WCUH29; no inhibition
[4] = system: Leucine--tRNA ligase (Staphylococcus aureus); experiment: Compound (100 uM) was evaluated for its inhibitory activity against Leucyl-tRNA synthetase from staphylococcus aureus WCUH29; no inhibition
[5] = target: T3, Isoleucine--tRNA ligase (Staphylococcus aureus, UniProt P41972); experiment: Compound was evaluated for its inhibitory activity against Isoleucyl-tRNA synthetase from staphylococcus aureus WCUH29
T3 sequence (P41972 whole entry): T1 sequence (whole entry)

[6] = system: Staphylococcus aureus; experiment: Compound (100 uM) was evaluated for its inhibitory activity against VRS (valyl tRNA synthetase) from staphylococcus aureus WCUH29
[7] = target: T4, Isoleucyl-tRNA synthetase (Rattus norvegicus) (UniProt O35880); experiment: Compound (100 uM) was evaluated for its inhibitory activity against Isoleucyl-tRNA synthetase from rat liver
T4 sequence (whole entry): T2 sequence (O35880 whole entry)

[8] = system: Leucine--tRNA ligase (Staphylococcus aureus); experiment: Compound (100 uM) was evaluated for its inhibitory activity against Leucyl-tRNA synthetase from staphylococcus aureus WCUH29
[9] = system: Staphylococcus aureus; experiment: Compound (10 uM) was evaluated for its inhibitory activity against VRS (valyl tRNA synthetase) from staphylococcus aureus WCUH29; no inhibition
[10] = system: Leucine--tRNA ligase (Staphylococcus aureus); experiment: Compound (10 uM) was evaluated for its inhibitory activity against Leucyl-tRNA synthetase from staphylococcus aureus WCUH29; no inhibition
[11] = system: Escherichia coli; experiment: Compound was evaluated for the antibacterial activity against Escherichia coli 120 AcrAB-; format: functional
Outline: (§1)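 Broth microdilution MIC. Compounds in DMSO, diluted 1:10 in water to a 256 µg mL-1 stock, then serially diluted in supplemented cation-adjusted Mueller Hinton broth. Each well received an equal volume of isolate suspension (~1 × 10^6 cfu mL-1). Final concentrations were 0.06–64 µg mL-1. Plates were incubated at 35 °C in ambient air for 18–24 h, and the MIC was read with a mirror reader.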

[12] = system: Escherichia coli; experiment: Compound was evaluated for the antibacterial activity against Escherichia coli 763 AcrABEFD; format: functional; outline: as §1
[13] = system: Enterococcus faecalis; experiment: Compound was evaluated for the antibacterial activity against Enterococcus faecalis 1; format: functional; outline: as §1
[14] = system: Enterococcus faecalis; experiment: Compound was evaluated for the antibacterial activity against Enterococcus faecalis 7; format: functional; outline: as §1
[15] = system: Haemophilus influenzae; experiment: Compound was evaluated for the antibacterial activity against Haemophilus influenzae NEMC1; format: functional; outline: as §1
[16] = system: Haemophilus influenzae; experiment: Compound was evaluated for the antibacterial activity against Haemophilus influenzae Q1; format: functional; outline: as §1
[17] = system: Moraxella catarrhalis; experiment: Compound was evaluated for the antibacterial activity against Moraxella catarrhalis 1502; format: functional; outline: as §1
[18] = system: Staphylococcus aureus; experiment: Compound was evaluated for the antibacterial activity against Staphylococcus aureus WCUH 29; format: functional; outline: as §1
[19] = system: Staphylococcus aureus; experiment: Compound was evaluated for the antibacterial activity against Staphylococcus aureus oxford; format: functional; outline: as §1
[20] = system: Streptococcus pneumoniae; experiment: Compound was evaluated for the antibacterial activity against Streptococcus pneumoniae 1629; format: functional; outline: as §1
[21] = system: Streptococcus pneumoniae; experiment: Compound was evaluated for the antibacterial activity against Streptococcus pneumoniae ERY2; format: functional; outline: as §1
[22] = system: Streptococcus pneumoniae; experiment: Compound was evaluated for the antibacterial activity against Streptococcus pneumoniae N1387; format: functional; outline: as §1
[23] = Compound was evaluated for its inhibitory activity against VRS (valyl tRNA synthetase) from staphylococcus aureus WCUH29

For CC[C@H](C)[C@H](NC(=O)OCc1ccccc1)C(=O)NS(=O)(=O)CC(=O)N[C@@]1(C(=O)OC)[C@@H](OC(=O)[C@@H](NC(=O)OCc2ccccc2)[C@@H](C)CC)C[C@H]2C(C(N)=O)=CN(C)C[C@H]21, which inhibition [1] is on record?
Its inhibition is 46%.

And the IC50 [2]?
Its IC50 is 500 nM.

What about the inhibition [3] of the same molecule?
Its inhibition is “inactive”.

What about the inhibition [4] of the same molecule?
Its inhibition is “inactive”.

For CC[C@H](C)[C@H](N)C(=O)NS(=O)(=O)CC(=O)N[C@]1(C(=O)OC)[C@@H]2CN(C)C=C(C(N)=O)[C@@H]2C[C@@H]1O, which IC50 [5] is on record?
The IC50 was 60 nM.

What about the IC50 [2] of the same molecule?
The IC50 was 17 nM.

And the inhibition [6]?
The inhibition was 40%.

For CC[C@H](C)CC(=O)NS(=O)(=O)CC(=O)N[C@]1(C(=O)OC)[C@@H]2CN(C)C=C(C(N)=O)[C@@H]2C[C@@H]1O, which inhibition [1] is on record?
The inhibition was 23%.

What about the inhibition [7] of the same molecule?
The inhibition was 25%.

And the inhibition [3]?
Its inhibition is “inactive”.

And the inhibition [8]?
The inhibition was 13%.

With CC[C@H](C)CC(=O)NS(=O)(=O)CC(=O)N[C@@]1(C(=O)O)[C@@H](OC(=O)C[C@@H](C)CC)C[C@H]2C(C(N)=O)=CN(C)C[C@H]21 as the molecule, how does the IC50 [5] read?
Its IC50 is 14600 nM.

And the IC50 [2]?
Its IC50 is 6100 nM.

And the inhibition [6]?
The inhibition was 65%.

Which results are given for CC[C@H](C)[C@H](N)C(=O)NS(=O)(=O)CC(=O)N[C@]1(C(=O)OCc2ccccc2)[C@@H]2CN(C)C=C(C(N)=O)[C@@H]2C[C@@H]1O?
IC50 [5]: 120 nM; IC50 [2]: 25 nM; inhibition [9]: inactive; inhibition [10]: inactive

With CC[C@H](C)[C@H](N)C(=O)NS(=O)(=O)CC(=O)N[C@]1(C(=O)O)[C@@H]2CN(C)C=C(C(N)=O)[C@@H]2C[C@@H]1O as the molecule, how does the MIC [11] read?
The MIC was greater than 64 µg/mL.

And the MIC [12]?
Its MIC is greater than 64 µg/mL.

And the MIC [13]?
Its MIC is greater than 64 µg/mL.

What about the MIC [14] of the same molecule?
The MIC was greater than 64 µg/mL.

And the MIC [15]?
The MIC was 64 µg/mL (≈ 131 µM).

And the MIC [16]?
Its MIC is 64 µg/mL (≈ 131 µM).

What about the IC50 [5] of the same molecule?
Its IC50 is 14 nM.

And the IC50 [2]?
The IC50 was 4.2 nM.

And the MIC [17]?
The MIC was greater than 64 µg/mL.

What about the MIC [18] of the same molecule?
The MIC was greater than 64 µg/mL.

And the MIC [19]?
The MIC was greater than 64 µg/mL.

What about the MIC [20] of the same molecule?
Its MIC is greater than 64 µg/mL.

What about the MIC [21] of the same molecule?
The MIC was 64 µg/mL (≈ 131 µM).

What about the MIC [22] of the same molecule?
Its MIC is greater than 64 µg/mL.

And the IC50 [23]?
Its IC50 is 126 nM.

For CC[C@H](C)CC(=O)NS(=O)(=O)CC(=O)N[C@@]1(C(=O)OC)[C@@H](OC(=O)C[C@@H](C)CC)C[C@H]2C(C(N)=O)=CN(C)C[C@H]21, which inhibition [1] is on record?
Its inhibition is 18%.

What about the inhibition [7] of the same molecule?
Its inhibition is 9%.

What about the inhibition [3] of the same molecule?
Its inhibition is “inactive”.

And the inhibition [4]?
The inhibition was “inactive”.

For CC(C)C[C@H](N)C(=O)NS(=O)(=O)CC(=O)N[C@]1(C(=O)O)[C@@H]2CN(C)C=C(C(N)=O)[C@@H]2C[C@@H]1O, which MIC [11] is on record?
Its MIC is greater than 64 µg/mL.

And the MIC [12]?
Its MIC is greater than 64 µg/mL.

And the MIC [13]?
Its MIC is greater than 64 µg/mL.

What about the MIC [14] of the same molecule?
Its MIC is greater than 64 µg/mL.

And the MIC [15]?
Its MIC is 64 µg/mL (≈ 131 µM).

And the MIC [16]?
Its MIC is 64 µg/mL (≈ 131 µM).

What about the IC50 [5] of the same molecule?
Its IC50 is 910 nM.

What about the IC50 [2] of the same molecule?
Its IC50 is 68 nM.

What about the MIC [17] of the same molecule?
Its MIC is greater than 64 µg/mL.

And the MIC [18]?
The MIC was greater than 64 µg/mL.

And the MIC [19]?
Its MIC is greater than 64 µg/mL.

And the MIC [20]?
Its MIC is 32 µg/mL (≈ 65.4 µM).

And the MIC [21]?
The MIC was 16 µg/mL (≈ 32.7 µM).

What about the MIC [22] of the same molecule?
The MIC was 64 µg/mL (≈ 131 µM).

And the IC50 [23]?
Its IC50 is 290 nM.

For CC(C)[C@H](N)C(=O)NS(=O)(=O)CC(=O)N[C@]1(C(=O)O)[C@@H]2CN(C)C=C(C(N)=O)[C@@H]2C[C@@H]1O, which IC50 [5] is on record?
Its IC50 is 37 nM.

And the IC50 [2]?
Its IC50 is 2.9 nM.

And the IC50 [23]?
The IC50 was 30 nM.

What does the source list for CC[C@H](C)CC(=O)NS(=O)(=O)CC(=O)N[C@]1(C(=O)O)[C@@H]2CN(C)C=C(C(N)=O)[C@@H]2C[C@@H]1O?
IC50 [5]: 3270 nM; IC50 [2]: 22300 nM; inhibition [3]: inactive

Which results are given for CC[C@H](C)CC(=O)NS(=O)(=O)CC(=O)N[C@@]1(C(=O)OCc2ccccc2)[C@@H](OC(=O)C[C@@H](C)CC)C[C@H]2C(C(N)=O)=CN(C)C[C@H]21?
inhibition [1]: 19%; inhibition [7]: 20%; inhibition [3]: 6%; inhibition [4]: inactive
